# Laboratory results from ChEMBL document CHEMBL4411313, “Substrate-Specific Inhibition Constants for Phospholipase A2 Acting on Unique Phospholipid Substrates in Mixed Micelles and Membranes Using Lipidomics” (J Med Chem, 2019).
# Assays:
# [1] = biological target: T1, 85/88 kDa calcium-independent phospholipase A2 (Homo sapiens) (UniProt O60733); test: (§1) Inhibition of human recombinant calcium-independent PLA2 using PAPE as substrate assessed as assessed as reduction in free AA formation after 30 mins in presence of equal molar mixture of PAPA/PAPC/PAPE/PAPG/PAPS/PLPC by HPLC-MS analysis
# T1 sequence (whole entry): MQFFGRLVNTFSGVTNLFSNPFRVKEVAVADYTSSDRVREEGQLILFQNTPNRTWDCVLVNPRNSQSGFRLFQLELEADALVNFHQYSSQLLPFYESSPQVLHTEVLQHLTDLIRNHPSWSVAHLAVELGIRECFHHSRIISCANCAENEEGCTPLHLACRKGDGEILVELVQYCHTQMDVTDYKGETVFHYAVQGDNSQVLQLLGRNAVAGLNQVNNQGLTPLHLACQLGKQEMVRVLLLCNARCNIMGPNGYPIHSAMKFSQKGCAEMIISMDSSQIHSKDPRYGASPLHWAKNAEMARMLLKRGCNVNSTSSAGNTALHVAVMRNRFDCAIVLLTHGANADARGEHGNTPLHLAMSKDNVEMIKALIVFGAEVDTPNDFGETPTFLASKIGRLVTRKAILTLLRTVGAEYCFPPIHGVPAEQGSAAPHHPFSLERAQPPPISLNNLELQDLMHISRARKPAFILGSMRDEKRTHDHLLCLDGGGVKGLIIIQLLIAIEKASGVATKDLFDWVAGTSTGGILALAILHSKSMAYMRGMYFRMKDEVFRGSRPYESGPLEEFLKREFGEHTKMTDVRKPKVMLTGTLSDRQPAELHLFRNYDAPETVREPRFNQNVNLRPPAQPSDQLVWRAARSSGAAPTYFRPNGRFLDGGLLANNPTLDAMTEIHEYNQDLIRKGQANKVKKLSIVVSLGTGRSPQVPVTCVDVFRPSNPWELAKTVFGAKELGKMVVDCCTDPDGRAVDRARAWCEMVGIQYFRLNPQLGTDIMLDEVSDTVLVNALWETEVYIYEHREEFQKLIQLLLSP
# Summary of the method: (§2)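 The iPLA2 substrate was an equimolar mixture of PAPA, PAPC, PAPE, PAPG and PAPS (100 µM total) with 400 µM C12E8. Buffer was 100 mM HEPES pH 7.5, 2 mM ATP and 4 mM DTT; 30 min at 40 °C. Each 16:0 lysophospholipid was quantified in positive ion mode; free AA, common to all five substrates, in negative ion mode.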
# [2] = biological target: T1, 85/88 kDa calcium-independent phospholipase A2 (Homo sapiens); test: (§3) Inhibition of human recombinant calcium-independent PLA2 using PAPG as substrate assessed as reduction in 16:0 […] formation after 30 mins in presence of equal molar mixture of PAPA/PAPC/PAPE/PAPG/PAPS/PLPC by HPLC-MS analysis
# [3] = biological target: T2, Secretory phospholipase A2 (Homo sapiens) (UniProt Q5R387+Q9NZK7+P14555+Q9BZM2+Q9UNK4+P39877+O15496+P04054+Q9NZ20+Q9BZM1+Q9BX93)
# [4] = biological target: T2, Secretory phospholipase A2 (Homo sapiens); remark: listed apart in the source
# [5] = biological target: T2, Secretory phospholipase A2 (Homo sapiens); remark: listed apart in the source
# [6] = biological target: T1, 85/88 kDa calcium-independent phospholipase A2 (Homo sapiens); test: (§4) Inhibition of human recombinant calcium-independent PLA2 using PAPC as substrate assessed as reduction in 16:0 LPC formation after 30 mins by HPLC-MS analysis
# Summary of the method: (§5)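 Human recombinant group VIA iPLA2 acted on 100 µM single phospholipid (PAPC or PLPC) in 400 µM C12E8 mixed micelles. Buffer was 100 mM HEPES pH 7.5, 2 mM ATP and 4 mM DTT; incubation 30 min at 40 °C. 16:0 LPC was read by HILIC-MRM in positive ion mode; free AA or LA by C18 LC-MS in negative ion mode.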
# [7] = biological target: T3, 85/88 kDa calcium-independent phospholipase A2 (Homo sapiens, UniProt O60733); test: as §4; summary of the method: as §5
# T3 sequence (O60733 whole entry): T1 sequence (whole entry)
# [8] = biological target: T3, 85/88 kDa calcium-independent phospholipase A2; test: Inhibition of human recombinant calcium-independent PLA2 using PAPC as substrate assessed as reduction in free AA formation after 30 mins by HPLC-MS analysis; summary of the method: as §5
# [9] = biological target: T1, 85/88 kDa calcium-independent phospholipase A2 (Homo sapiens); test: (§6) Inhibition of human recombinant calcium-independent PLA2 using PAPC as substrate assessed as reduction in free [14C]-AA formation after 30 mins by scintillation counting
# Summary of the method: (§7)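 Radioactive format: iPLA2 hydrolysed PAPC/C12E8 mixed micelles traced with 1-palmitoyl-2-(1-[14C]arachidonoyl) PC. Released [14C]-AA was measured by scintillation counting. Percent inhibition was plotted against log mole fraction or log concentration to derive X1(50) and IC50.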
# [10] = biological target: T3, 85/88 kDa calcium-independent phospholipase A2; test: as §6; summary of the method: as §7
# [11] = biological target: T3, 85/88 kDa calcium-independent phospholipase A2; test: Inhibition of human recombinant calcium-independent PLA2 using PAPS as substrate assessed as reduction in […] after 30 mins in presence of equal molar mixture of PAPA/PAPC/PAPE/PAPG/PAPS/PLPC by HPLC-MS analysis
# [12] = biological target: T3, 85/88 kDa calcium-independent phospholipase A2; test: as §1; summary of the method: as §2
# [13] = biological target: T3, 85/88 kDa calcium-independent phospholipase A2; test: Inhibition of human recombinant calcium-independent PLA2 using PAPE as substrate assessed as reduction in […] after 30 mins in presence of equal molar mixture of PAPA/PAPC/PAPE/PAPG/PAPS/PLPC by HPLC-MS analysis
# [14] = biological target: T3, 85/88 kDa calcium-independent phospholipase A2; test: Inhibition of human recombinant calcium-independent PLA2 using PLPC as substrate assessed as reduction in 16:0 LPC formation after 30 mins by HPLC-MS analysis; summary of the method: as §5
# [15] = biological target: T3, 85/88 kDa calcium-independent phospholipase A2; test: (§8) Inhibition of human recombinant calcium-independent PLA2 using PAPA as substrate assessed as reduction in […] after 30 mins by HPLC-MS analysis
# [16] = biological target: T1, 85/88 kDa calcium-independent phospholipase A2 (Homo sapiens); test: (§9) Inhibition of human recombinant iPLA2 assessed as reduction in 16:0 LPC formation after 30 mins by HPLC-MS analysis; summary of the method: as §5
# [17] = biological target: T3, 85/88 kDa calcium-independent phospholipase A2; test: as §9; summary of the method: as §5
# [18] = biological target: T3, 85/88 kDa calcium-independent phospholipase A2; test: as §3
# [19] = biological target: T1, 85/88 kDa calcium-independent phospholipase A2 (Homo sapiens); test: Inhibition of human recombinant calcium-independent PLA2 using PAPA as substrate assessed as reduction in 16:0 LPA formation after 30 mins in presence of equal molar mixture of PAPA/PAPC/PAPE/PAPG/PAPS/PLPC by HPLC-MS analysis; summary of the method: as §2
# [20] = biological target: T1, 85/88 kDa calcium-independent phospholipase A2 (Homo sapiens); test: Inhibition of human recombinant calcium-independent PLA2 using PAPE as substrate assessed as reduction in 16:0 LPE formation after 30 mins in presence of equal molar mixture of PAPA/PAPC/PAPE/PAPG/PAPS/PLPC by HPLC-MS analysis; summary of the method: as §2
# [21] = biological target: T1, 85/88 kDa calcium-independent phospholipase A2 (Homo sapiens); test: (§10) Inhibition of human recombinant iPLA2 assessed as reduction in free FA formation after 30 mins by HPLC-MS analysis; summary of the method: as §5
# [22] = biological target: T3, 85/88 kDa calcium-independent phospholipase A2; test: as §10; summary of the method: as §5
# [23] = biological target: T3, 85/88 kDa calcium-independent phospholipase A2; test: Inhibition of human recombinant calcium-independent PLA2 using PLPC as substrate assessed as reduction in free LA formation after 30 mins by HPLC-MS analysis
# [24] = biological target: 85/88 kDa calcium-independent phospholipase A2 (Homo sapiens) (UniProt O60733); test: Inhibition of human recombinant calcium-independent PLA2 using PAPS as substrate assessed as reduction in 16:0 LPS formation after 30 mins in presence of equal molar mixture of PAPA/PAPC/PAPE/PAPG/PAPS/PLPC by HPLC-MS analysis
# [25] = biological target: T1, 85/88 kDa calcium-independent phospholipase A2 (Homo sapiens); test: as §8
# [26] = biological target: T4, Cytosolic phospholipase A2 (Homo sapiens) (UniProt P47712); test: Inhibition of human recombinant cPLA2 assessed as reduction in 16:0 LPC formation after 30 mins by HPLC-MS analysis
# T4 sequence (whole entry): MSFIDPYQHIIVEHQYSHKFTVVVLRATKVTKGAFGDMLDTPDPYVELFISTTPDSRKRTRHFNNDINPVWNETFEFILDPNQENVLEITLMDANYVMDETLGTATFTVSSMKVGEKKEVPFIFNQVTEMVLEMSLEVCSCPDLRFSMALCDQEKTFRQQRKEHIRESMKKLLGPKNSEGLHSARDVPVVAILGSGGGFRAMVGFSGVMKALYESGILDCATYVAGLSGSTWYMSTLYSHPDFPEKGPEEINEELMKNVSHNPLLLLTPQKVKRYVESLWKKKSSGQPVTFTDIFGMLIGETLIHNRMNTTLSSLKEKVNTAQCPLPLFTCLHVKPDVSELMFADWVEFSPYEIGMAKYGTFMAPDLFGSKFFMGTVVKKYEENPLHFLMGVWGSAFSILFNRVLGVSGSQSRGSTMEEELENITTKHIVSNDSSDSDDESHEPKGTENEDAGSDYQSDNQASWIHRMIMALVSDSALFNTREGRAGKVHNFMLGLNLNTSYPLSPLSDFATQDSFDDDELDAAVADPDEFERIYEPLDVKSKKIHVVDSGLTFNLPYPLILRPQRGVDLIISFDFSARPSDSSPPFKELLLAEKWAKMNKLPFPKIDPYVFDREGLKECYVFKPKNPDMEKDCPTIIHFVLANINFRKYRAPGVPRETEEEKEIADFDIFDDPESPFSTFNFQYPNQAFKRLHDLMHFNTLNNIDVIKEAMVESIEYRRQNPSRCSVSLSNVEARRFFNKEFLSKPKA
# Summary of the method: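 Human recombinant group IVA cPLA2 in mixed micelles with 97 µM PAPC plus 3 µM PI(4,5)P2 (100 µM total phospholipid) and 400 µM C12E8. Buffer was 100 mM HEPES pH 7.5, 90 µM CaCl2 and 2 mM DTT; incubation 30 min at 40 °C. 16:0 LPC was read by HILIC-MRM (positive ion) and free AA by C18 LC-MS (negative ion).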
# [27] = biological target: Cytosolic phospholipase A2 (Homo sapiens) (UniProt P47712); test: Inhibition of human recombinant cytosolic PLA2 using PAPA as substrate assessed as reduction in free FA formation after 30 mins in presence of equal molar mixture of PAPA/PAPC/PAPE/PAPG/PAPS/PLPC by HPLC-MS analysis
smiles,measurement,setting,value
CCc1c(C(=O)C(N)=O)c2c(OCC(=O)O)cccc2n1Cc1ccccc1,XI50 (mole fraction),[1],0.0008
same,XI50 (mole fraction),[2],0.0031 to 0.026
same,XI50,[3],170 pM
same,XI50,[4],190 pM
same,XI50,[5],900 pM
CCCCCCCCSCC(=O)C(F)(F)F,XI50 (mole fraction),[6],8e-05
same,IC50,[7],54 nM
same,IC50,[8],49 nM
same,XI50 (mole fraction),[9],9e-05
same,IC50,[10],48 nM
same,IC50,[11],46 nM
same,XI50 (mole fraction),[1],7e-05
same,IC50,[12],50 nM
same,IC50,[13],63 nM
same,IC50,[14],83 nM
same,IC50,[15],160 nM
same,XI50 (mole fraction),[16],8e-05
same,IC50,[17],55 nM
same,XI50 (mole fraction),[2],6e-05
same,IC50,[18],48 nM
same,XI50 (mole fraction),[19],0.0002
same,XI50 (mole fraction),[20],9e-05
same,XI50 (mole fraction),[21],7e-05
same,IC50,[22],48 nM
same,IC50,[23],67 nM
same,XI50,[24],0.05 nM
O=C1NC(=O)C(=Cc2ccc(C(=O)NC[C@@H]3C[C@@H](SC(c4ccccc4)(c4ccccc4)c4ccccc4)CN3C(=O)c3ccccc3C(=O)c3ccc(F)cc3F)cc2)S1,XI50,[25],130 pM
same,XI50 (mole fraction),[26],0.0023
same,XI50,[27],1.8 nM
same,XI50,[24],2 nM
